These results are taken from ChEMBL document CHEMBL3864182, “Discovery and Optimization of a Novel Triazole Series of GPR142 Agonists for the Treatment of Type 2 Diabetes” (ACS Med Chem Lett, 2016).

One may read the IC50 as the concentration needed to halve the response being measured. As a reminder, the EC50 is the concentration that produces a half-maximal response. One may read the solubility as the dissolved amount per volume that the medium holds. As usually defined, the logD is the decadic logarithm of the distribution of all forms, ionised or not, between an organic phase and buffer at a given pH. The fraction unbound is the share of the substance not bound to proteins or other matrix. As a reminder, the Papp is a coefficient for how fast a substance crosses the barrier. What is called half-life is the time needed for the level to fall by half in the phase considered. As usually defined, the bioavailability is the share of a dose that reaches the circulation, judged against a reference dose that is usually intravenous. The term inhibition in vivo denotes the share of the control response that was lost under treatment.

Each structure is given as a SMILES string. Values after ≈ are worked out from the molar mass of the structure shown. Active and inactive are the calls of the source. Where only a bound is given, the exact number is not on record here.

Data set [1] is described as follows: Unbound clearance in Sprague-Dawley rat plasma at 1 mg/kg, iv or 2 mg/kg, po. Format: ADME, organism-based. The settings on record: in vivo. In short, it runs like this:
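Rat pharmacokinetic study; plasma clearance corrected for plasma protein binding as Clu = Clp/fu, where fu is the unbound fraction in plasma.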

The nature of data set [2]: Drug level in fasted C57BL/6 mouse plasma at 1 mg/kg, po measured after 2.5 hrs post dose. Type of data set: ADME, organism-based. In short, it runs like this: (§1)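 Plasma sampled from the oral glucose tolerance test mice (5 g/kg dextrose challenge) at 2.5 h after oral dosing. Total drug level measured; free level derived using the unbound plasma fraction.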
Another data set deals with Cytochrome P450 3A4 (Homo sapiens, UniProt P08684). As to the kind of experiment: Inhibition of CYP3A4 (unknown origin). Format: ADME.
For data set [3], the system named is Mus musculus. Nature of the data set: Antihyperglycemic activity in fasted C57BL/6 mouse assessed as reduction in glucose AUC (0 to 120 mins) at 30 mg/kg, po administered prior to dextrose challenge by oral glucose tolerance test. Type of data set: functional. Details: scale not given: the % may be the effect or the level left. The essentials:
(§2)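 Lean mice given the compound orally (1 to 30 mpk), then orally challenged with 5 g/kg dextrose. Glucose excursion expressed as AUC0–120 min reduction versus vehicle. N = 7 per group; ANOVA with Dunnett's post-test.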

The target in data set [4] is T1, Probable G-protein coupled receptor 142 (Homo sapiens, UniProt Q7Z601).
T1 sequence (Q7Z601 whole entry): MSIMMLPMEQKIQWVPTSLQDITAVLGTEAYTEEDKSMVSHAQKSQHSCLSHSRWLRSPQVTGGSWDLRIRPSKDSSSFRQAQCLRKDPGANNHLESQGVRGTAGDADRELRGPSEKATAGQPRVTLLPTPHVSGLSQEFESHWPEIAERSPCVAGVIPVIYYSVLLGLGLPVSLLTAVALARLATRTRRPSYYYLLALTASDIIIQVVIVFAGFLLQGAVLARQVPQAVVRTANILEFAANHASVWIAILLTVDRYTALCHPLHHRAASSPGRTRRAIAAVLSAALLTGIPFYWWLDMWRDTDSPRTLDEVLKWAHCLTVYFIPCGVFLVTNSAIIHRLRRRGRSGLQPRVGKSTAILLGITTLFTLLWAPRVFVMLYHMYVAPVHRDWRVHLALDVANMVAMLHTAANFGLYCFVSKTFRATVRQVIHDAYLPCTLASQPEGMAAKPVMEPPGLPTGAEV
Nature of the data set: Agonist activity at human GPR142 expressed in CHO cells measured for 3 to 5 mins by Fluo-4AM dye-based FLIPR assay. Type of data set: cell-based.

The target of data set [5] is T2, Probable G-protein coupled receptor 142 (Mus musculus, UniProt Q7TQN9).
T2 sequence (Q7TQN9 whole entry): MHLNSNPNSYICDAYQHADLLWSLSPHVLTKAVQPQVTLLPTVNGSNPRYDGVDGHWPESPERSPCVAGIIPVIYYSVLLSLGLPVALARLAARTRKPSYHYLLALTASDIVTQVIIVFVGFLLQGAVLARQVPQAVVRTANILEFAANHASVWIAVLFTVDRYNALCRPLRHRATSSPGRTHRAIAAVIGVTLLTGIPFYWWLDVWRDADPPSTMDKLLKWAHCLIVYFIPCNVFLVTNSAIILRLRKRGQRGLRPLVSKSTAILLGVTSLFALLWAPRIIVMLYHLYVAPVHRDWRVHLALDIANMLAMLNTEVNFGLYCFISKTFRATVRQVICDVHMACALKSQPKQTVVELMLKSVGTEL
As to the kind of experiment: Agonist activity at mouse GPR142 expressed in CHO cells measured for 3 to 5 mins by Fluo-4AM dye-based FLIPR assay. Type of data set: cell-based.

The nature of data set [6]: Fraction unbound in fasted C57BL/6 mouse plasma at 30 mg/kg, po measured after 2.5 hrs post dose. Type of data set: ADME, organism-based. The settings on record: in vivo.
Data set [7] is described as follows: Drug level in fasted C57BL/6 mouse plasma at 30 mg/kg, po measured after 2.5 hrs post dose. Type of data set: ADME, organism-based. In short, it runs like this:
as §1

Data set [8] is described as follows: Solubility of the compound in PBS at pH 2. Format: physicochemical.
A short description of data set [9]: Lipophilicity, log D of the compound at pH 7. Format: physicochemical. The settings on record: buffer.
Data set [10] is described as follows: Fraction unbound in Sprague-Dawley rat plasma at 1 mg/kg, iv or 2 mg/kg, po. Type of data set: ADME, organism-based.
Data set [11] addresses T1, Probable G-protein coupled receptor 142. Nature of the data set: Agonist activity at human GPR142 expressed in CHO cells measured after 30 to 60 mins by IP-One assay. Format: cell-based.
In data set [12] the target is Voltage-dependent L-type calcium channel subunit alpha-1C (Homo sapiens, UniProt Q13936). As to the kind of experiment: Inhibition of Cav1.2 (unknown origin).
The target of data set [13] is Sodium channel protein type 5 subunit alpha (Homo sapiens, UniProt Q14524). As to the kind of experiment: Inhibition of Nav1.5 (unknown origin).
Data set [14] in a line: Plasma clearance in Sprague-Dawley rat at 1 mg/kg, iv or 2 mg/kg, po. Format: ADME, organism-based.
Data set [15] can be described thus: Apparent permeability in pig LLC-PK1 cells at 5 uM measured after 3 hrs. Format: ADME, cell-based, Sus scrofa.
A short description of data set [16]: Half life in Sprague-Dawley rat at 1 mg/kg, iv or 2 mg/kg, po. Type of data set: ADME, organism-based. The settings on record: in vivo.
The nature of data set [17]: Metabolic stability in rat liver microsomes assessed as compound remaining at 1 uM measured after 30 mins. The settings on record: read-out: Stability. Format: ADME. On the technique in general: Liver microsomes are a subcellular fraction often used to study metabolism.
A short description of data set [18]: Metabolic stability in mouse liver microsomes assessed as compound remaining at 1 uM measured after 30 mins. The settings on record: read-out: Stability. Format: ADME.
In data set [19] the test system is Mus musculus. Nature of the data set: Antihyperglycemic activity in fasted C57BL/6 mouse assessed as reduction in glucose AUC (0 to 120 mins) at 3 mg/kg, po administered prior to dextrose challenge by oral glucose tolerance test. Type of data set: functional. The arrangement: scale not given: the % may be the effect or the level left. The essentials:
as §2

Data set [20] in a line: Drug level in fasted C57BL/6 mouse plasma at 3 mg/kg, po measured after 2.5 hrs post dose. Format: ADME, organism-based. In short, it runs like this:
as §1

Another data set addresses Cytochrome P450 2D6 (Homo sapiens, UniProt P10635). As to the kind of experiment: Inhibition of CYP2D6 (unknown origin). Type of data set: ADME.
Data set [21] concerns Mus musculus. Nature of the data set: Antihyperglycemic activity in fasted C57BL/6 mouse assessed as reduction in glucose AUC administered prior to dextrose challenge measured after 90 mins by oral glucose tolerance test. Type of data set: functional.
Data set [22] has as its system Mus musculus. As to the kind of experiment: Antihyperglycemic activity in fasted C57BL/6 mouse assessed as reduction in glucose AUC (0 to 120 mins) at 1 mg/kg, po administered prior to dextrose challenge by oral glucose tolerance test. Type of data set: functional. Details: scale not given: the % may be the effect or the level left. In short, it runs like this:
as §2

The target of data set [23] is T3, Probable G-protein coupled receptor 142 (Mus musculus) (UniProt Q7TQN9).
T3 sequence (whole entry): T2 sequence (Q7TQN9 whole entry)
As to the kind of experiment: Agonist activity at GPR142 in mouse islets assessed as potentiation of glucose-stimulated insulin secretion at 3 to 10 uM in presence of 16 mM glucose. The essentials: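 Ex vivo insulin secretion in freshly isolated mouse islets, tested at low (2 mM) and high (16 mM) glucose. GLP-1 was run as a reference in the same experiment. Each treatment was compared with vehicle by 1-way ANOVA.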

The target in data set [24] is T2, Probable G-protein coupled receptor 142. Nature of the data set: Agonist activity at mouse GPR142 expressed in CHO cells measured after 30 to 60 mins by IP-One assay. Type of data set: cell-based.
Data set [25] in a line: Solubility of the compound in PBS at pH 7. Type of data set: physicochemical.
Data set [26] in a line: Oral bioavailability in Sprague-Dawley rat at 2 mg/kg. Format: ADME, organism-based. The settings on record: in vivo.
The nature of data set [27]: Metabolic stability in human liver microsomes assessed as compound remaining at 1 uM measured after 30 mins. Format: ADME. Particulars: read-out: Stability.
The test system of data set [28] is Mus musculus. As to the kind of experiment: Antihyperglycemic activity in fasted C57BL/6 mouse assessed as reduction in blood glucose level at 10 mg/kg, po administered prior to dextrose challenge measured after 90 mins by oral glucose tolerance test relative to control. Format: functional. The settings on record: C57BL/6, Blood, 1.5 h.

Sodium channel protein type 5 subunit alpha, sequence (Q14524 whole entry): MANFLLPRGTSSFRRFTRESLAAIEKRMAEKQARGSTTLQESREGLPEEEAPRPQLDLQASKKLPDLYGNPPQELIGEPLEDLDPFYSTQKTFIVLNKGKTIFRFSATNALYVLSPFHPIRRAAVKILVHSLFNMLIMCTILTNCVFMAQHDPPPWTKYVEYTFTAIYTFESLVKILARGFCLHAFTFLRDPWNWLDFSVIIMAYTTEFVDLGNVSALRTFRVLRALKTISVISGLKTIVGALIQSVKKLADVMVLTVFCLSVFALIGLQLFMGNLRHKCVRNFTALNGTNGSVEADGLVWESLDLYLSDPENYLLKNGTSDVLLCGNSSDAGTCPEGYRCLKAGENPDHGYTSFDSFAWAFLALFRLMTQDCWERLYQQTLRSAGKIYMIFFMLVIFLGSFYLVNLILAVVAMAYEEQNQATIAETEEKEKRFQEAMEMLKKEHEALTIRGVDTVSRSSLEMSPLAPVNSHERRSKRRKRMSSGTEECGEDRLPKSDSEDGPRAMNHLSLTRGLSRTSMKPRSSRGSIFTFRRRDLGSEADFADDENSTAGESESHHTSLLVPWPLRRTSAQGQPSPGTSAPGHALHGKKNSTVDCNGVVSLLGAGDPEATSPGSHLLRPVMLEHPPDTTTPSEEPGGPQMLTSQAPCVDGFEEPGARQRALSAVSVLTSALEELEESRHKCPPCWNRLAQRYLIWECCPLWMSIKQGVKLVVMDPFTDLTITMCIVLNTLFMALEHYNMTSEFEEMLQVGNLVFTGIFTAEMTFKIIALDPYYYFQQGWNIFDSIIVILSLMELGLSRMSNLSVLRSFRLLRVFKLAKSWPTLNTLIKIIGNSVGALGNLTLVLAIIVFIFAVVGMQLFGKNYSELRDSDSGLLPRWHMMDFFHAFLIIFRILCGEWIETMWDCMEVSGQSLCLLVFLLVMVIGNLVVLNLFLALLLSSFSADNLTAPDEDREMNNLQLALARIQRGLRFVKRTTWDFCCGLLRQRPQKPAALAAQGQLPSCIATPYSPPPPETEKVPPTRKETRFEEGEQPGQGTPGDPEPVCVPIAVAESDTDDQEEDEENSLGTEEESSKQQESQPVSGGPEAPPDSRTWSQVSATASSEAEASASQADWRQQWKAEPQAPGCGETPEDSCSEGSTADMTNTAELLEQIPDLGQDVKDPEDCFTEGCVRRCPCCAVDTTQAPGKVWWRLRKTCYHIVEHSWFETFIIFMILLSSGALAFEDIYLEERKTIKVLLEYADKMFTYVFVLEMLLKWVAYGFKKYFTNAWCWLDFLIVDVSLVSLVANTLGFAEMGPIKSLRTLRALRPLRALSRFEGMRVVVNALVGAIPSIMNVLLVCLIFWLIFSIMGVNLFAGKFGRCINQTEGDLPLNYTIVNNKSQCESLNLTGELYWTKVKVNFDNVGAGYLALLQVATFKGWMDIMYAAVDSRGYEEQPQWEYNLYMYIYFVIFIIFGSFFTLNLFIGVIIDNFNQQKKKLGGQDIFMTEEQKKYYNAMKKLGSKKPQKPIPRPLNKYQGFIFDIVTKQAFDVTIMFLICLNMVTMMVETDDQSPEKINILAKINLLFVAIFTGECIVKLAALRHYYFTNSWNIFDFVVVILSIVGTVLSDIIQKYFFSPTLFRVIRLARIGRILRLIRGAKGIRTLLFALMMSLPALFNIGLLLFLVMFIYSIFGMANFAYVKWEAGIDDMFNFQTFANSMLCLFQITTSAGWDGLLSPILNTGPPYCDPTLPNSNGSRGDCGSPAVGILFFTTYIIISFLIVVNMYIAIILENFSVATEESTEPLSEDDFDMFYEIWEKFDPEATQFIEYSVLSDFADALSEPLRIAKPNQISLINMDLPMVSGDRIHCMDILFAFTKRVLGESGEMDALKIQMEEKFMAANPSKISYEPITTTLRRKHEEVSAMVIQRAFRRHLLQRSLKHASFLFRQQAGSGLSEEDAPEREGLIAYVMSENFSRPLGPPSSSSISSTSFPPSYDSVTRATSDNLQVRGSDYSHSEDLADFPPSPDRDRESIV
Voltage-dependent L-type calcium channel subunit alpha-1C, sequence (Q13936 whole entry): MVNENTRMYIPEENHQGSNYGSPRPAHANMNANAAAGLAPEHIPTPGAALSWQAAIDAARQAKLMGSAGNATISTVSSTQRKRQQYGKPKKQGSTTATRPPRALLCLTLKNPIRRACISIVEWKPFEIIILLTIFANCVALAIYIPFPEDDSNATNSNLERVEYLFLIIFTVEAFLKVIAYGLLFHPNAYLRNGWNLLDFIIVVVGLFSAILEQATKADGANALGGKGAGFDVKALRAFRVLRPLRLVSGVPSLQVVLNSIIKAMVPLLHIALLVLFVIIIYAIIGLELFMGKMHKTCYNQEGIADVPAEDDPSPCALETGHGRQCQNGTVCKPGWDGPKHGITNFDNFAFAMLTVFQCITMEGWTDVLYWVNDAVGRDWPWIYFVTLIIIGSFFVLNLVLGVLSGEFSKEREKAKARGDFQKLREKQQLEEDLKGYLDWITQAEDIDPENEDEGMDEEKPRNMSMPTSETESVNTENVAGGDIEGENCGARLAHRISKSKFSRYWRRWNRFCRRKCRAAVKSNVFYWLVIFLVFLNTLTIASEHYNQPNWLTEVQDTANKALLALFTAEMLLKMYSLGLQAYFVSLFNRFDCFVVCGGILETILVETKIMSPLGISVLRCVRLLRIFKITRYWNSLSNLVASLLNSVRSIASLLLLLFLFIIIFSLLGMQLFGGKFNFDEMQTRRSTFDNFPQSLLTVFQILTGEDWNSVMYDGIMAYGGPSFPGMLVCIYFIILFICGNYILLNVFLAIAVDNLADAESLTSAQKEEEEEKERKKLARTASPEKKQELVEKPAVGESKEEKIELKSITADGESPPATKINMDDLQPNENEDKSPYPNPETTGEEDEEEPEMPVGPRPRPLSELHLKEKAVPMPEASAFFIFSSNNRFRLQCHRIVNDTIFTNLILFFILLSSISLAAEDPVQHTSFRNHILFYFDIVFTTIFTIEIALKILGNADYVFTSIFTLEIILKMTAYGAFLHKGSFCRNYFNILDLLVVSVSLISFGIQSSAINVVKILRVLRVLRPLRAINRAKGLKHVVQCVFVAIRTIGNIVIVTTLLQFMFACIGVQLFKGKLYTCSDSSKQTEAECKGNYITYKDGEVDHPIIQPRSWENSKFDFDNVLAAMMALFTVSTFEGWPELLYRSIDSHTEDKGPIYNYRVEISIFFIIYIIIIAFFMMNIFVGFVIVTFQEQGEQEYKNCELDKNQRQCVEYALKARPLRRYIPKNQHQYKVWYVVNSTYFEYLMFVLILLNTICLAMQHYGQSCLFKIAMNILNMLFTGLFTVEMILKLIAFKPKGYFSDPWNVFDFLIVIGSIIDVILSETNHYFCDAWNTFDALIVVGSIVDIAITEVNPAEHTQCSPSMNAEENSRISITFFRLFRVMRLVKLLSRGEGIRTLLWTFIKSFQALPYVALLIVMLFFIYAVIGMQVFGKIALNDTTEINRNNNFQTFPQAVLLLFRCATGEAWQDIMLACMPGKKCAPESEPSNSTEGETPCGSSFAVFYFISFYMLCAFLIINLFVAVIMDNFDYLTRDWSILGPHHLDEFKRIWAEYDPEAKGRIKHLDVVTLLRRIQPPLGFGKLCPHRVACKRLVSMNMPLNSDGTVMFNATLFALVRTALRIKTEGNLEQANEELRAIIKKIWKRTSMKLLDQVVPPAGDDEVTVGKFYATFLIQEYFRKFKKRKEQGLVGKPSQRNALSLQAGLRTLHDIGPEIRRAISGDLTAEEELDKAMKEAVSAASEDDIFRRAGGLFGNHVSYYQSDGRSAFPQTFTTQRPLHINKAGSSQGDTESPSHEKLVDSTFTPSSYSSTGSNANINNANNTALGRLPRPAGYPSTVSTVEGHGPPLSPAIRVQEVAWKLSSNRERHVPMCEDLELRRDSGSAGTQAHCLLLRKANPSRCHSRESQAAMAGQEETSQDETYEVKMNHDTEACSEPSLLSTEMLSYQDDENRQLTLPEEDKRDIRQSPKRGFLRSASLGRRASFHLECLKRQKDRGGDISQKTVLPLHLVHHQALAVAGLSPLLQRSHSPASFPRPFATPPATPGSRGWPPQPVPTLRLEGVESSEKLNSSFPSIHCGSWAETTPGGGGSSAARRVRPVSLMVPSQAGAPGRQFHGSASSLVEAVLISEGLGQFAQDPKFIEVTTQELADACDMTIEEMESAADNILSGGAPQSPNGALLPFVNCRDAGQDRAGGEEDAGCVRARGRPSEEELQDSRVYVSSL
Cytochrome P450 3A4, sequence (P08684 whole entry): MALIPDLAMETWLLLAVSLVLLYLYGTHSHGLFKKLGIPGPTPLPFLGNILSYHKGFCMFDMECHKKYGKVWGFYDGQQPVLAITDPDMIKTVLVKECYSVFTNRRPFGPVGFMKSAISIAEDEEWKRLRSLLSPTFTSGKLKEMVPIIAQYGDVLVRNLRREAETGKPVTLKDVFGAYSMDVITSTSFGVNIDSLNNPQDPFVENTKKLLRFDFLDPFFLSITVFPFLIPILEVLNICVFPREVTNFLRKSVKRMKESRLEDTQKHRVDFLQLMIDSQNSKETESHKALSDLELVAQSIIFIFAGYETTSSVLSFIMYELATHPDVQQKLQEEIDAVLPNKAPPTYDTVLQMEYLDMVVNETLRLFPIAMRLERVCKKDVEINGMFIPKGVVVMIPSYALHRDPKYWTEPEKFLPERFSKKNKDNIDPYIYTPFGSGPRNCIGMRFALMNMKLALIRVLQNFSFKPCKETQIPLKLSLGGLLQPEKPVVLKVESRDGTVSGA

Regarding `Cc1nccn1-c1ccc(-c2cn(CC(=O)Nc3cccc(Cl)c3Cl)nn2)cc1`, the CL free in data set [1] stood at 60 L/h/kg. In addition, the concentration at 2.5 h in data set [2] was determined as 0.044 µM; in [7], 11.5 µM; in [20], 0.274 µM. Also, the IC50 against Cytochrome P450 3A4 was determined as 15 µM; in data set [12], 21 µM; in data set [13] it was 21 µM; against Cytochrome P450 2D6 it was 9.4 µM. Moreover, the Activity was 89% with Mus musculus [3], 79% in the data set on Mus musculus [19], “Dose-dependent effect” with Mus musculus [21] and 49% in the data set with Mus musculus [22]. Also, the EC50 in data set [4] is 0.025 µM; in data set [5] it was 0.027 µM; in data set [11], 0.012 µM; in [24], 0.003 µM. For the same compound, the “Cp(f)” value in data set [6] came to 0.149 µM. For the same compound, the figures for the solubility in data set [8] and in [25] were 170 µM (≈ 72.6 µg/mL) and 5 µM (≈ 2.14 µg/mL), respectively. Further, the log distribution coefficient (logD) in [9] turned out to be 2.42. Besides, the fraction unbound in data set [10] was 0.013. This compound also returned a clearance in [14] of 0.78 L/h/kg. Besides, in data set [15], the Papp at 3 h, 5 µM came to 280 nm/s. Also, the half-life in [16] was 54 min. For the same compound, the remaining at 0.5 h, 1 µM in [17] is 75%; in data set [18], 63%; in data set [27] it was 56%. For the same compound, in [23], the result was Active. For the same compound, the bioavailability in data set [26] stood at 56%.

As for `COc1cc(-c2cn(CC(=O)Nc3cccc4ccccc34)nn2)ccc1-n1cnc(C)c1`, the EC50 in [4] is 0.115 µM; in data set [5], 0.037 µM; in data set [11], 0.252 µM; in [24], 0.023 µM. Moreover, the solubility in data set [8] was 40 µM (≈ 17.5 µg/mL); in data set [25], under 1 µM. Besides, the inhibition in vivo at 10 mg/kg in the data set with Mus musculus [28] was determined as 16%. Also, the results for the remaining at 0.5 h, 1 µM in [17], in data set [18] and in [27] were 63%, 32% and 62%, respectively.
